Laboratory results published in ChEMBL document CHEMBL1137348, “Determination of the binding mode of thienopyrimidinedione antagonists to the human gonadotropin releasing hormone receptor using structure-activity relationships, site-directed mutagenesis, and homology modeling” (J Med Chem, 2006).

Legend:
[1] = biological target: Gonadotropin-releasing hormone receptor (Homo sapiens, UniProt P30968, H306A); experiment: Displacement of [His5, D-Tyr6]GnRH from GnRHR H306A mutant expressed in COS7 cells; format: cell-based, COS-7
Method in brief: (§1)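 Human GnRH-R mutants (all in F272(6.40)L background) electroporated into COS-7 cells. Membranes taken 36-48 h later and lysed by nitrogen cavitation. Shaken 2 h at room temperature, then filtered and scintillation counted.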

[2] = biological target: Gonadotropin-releasing hormone receptor (Homo sapiens, UniProt P30968, F313L); experiment: Displacement of [His5, D-Tyr6]GnRH from GnRHR F313L mutant expressed in COS7 cells; format: cell-based, COS-7; method in brief: as §1
[3] = biological target: Gonadotropin-releasing hormone receptor (Homo sapiens, UniProt P30968, D302A); experiment: Displacement of [His5, D-Tyr6]GnRH from GnRHR D302A mutant expressed in COS7 cells; format: cell-based, COS-7; method in brief: as §1
[4] = biological target: Gonadotropin-releasing hormone receptor (Homo sapiens, UniProt P30968, N27A); experiment: Displacement of [His5, D-Tyr6]GnRH from GnRHR N27A mutant expressed in COS7 cells; format: cell-based, COS-7; method in brief: as §1
[5] = biological target: Gonadotropin-releasing hormone receptor (Homo sapiens, UniProt P30968, L300A); experiment: Displacement of [His5, D-Tyr6]GnRH from GnRHR L300A mutant expressed in COS7 cells; format: cell-based, COS-7; method in brief: as §1
[6] = biological target: Gonadotropin-releasing hormone receptor (Homo sapiens, UniProt P30968, D302N); experiment: Displacement of [His5, D-Tyr6]GnRH from GnRHR D302N mutant expressed in COS7 cells; format: cell-based, COS-7; method in brief: as §1
[7] = biological target: Gonadotropin-releasing hormone receptor (Homo sapiens, UniProt P30968, H306E); experiment: Displacement of [His5, D-Tyr6]GnRH from GnRHR H306E mutant expressed in COS7 cells; format: cell-based, COS-7; method in brief: as §1
[8] = biological target: Gonadotropin-releasing hormone receptor (Homo sapiens, UniProt P30968, F309Q); experiment: Displacement of [His5, D-Tyr6]GnRH from GnRHR F309Q mutant expressed in COS7 cells; format: cell-based, COS-7; method in brief: as §1
[9] = biological target: Gonadotropin-releasing hormone receptor (Homo sapiens, UniProt P30968, F272L); experiment: Displacement of [125I]-His5, D-Tyr6]GnRH from GnRHR F272L mutant expressed in COS7 cells; format: cell-based, COS-7; method in brief: as §1
[10] = biological target: Gonadotropin-releasing hormone receptor (Homo sapiens, UniProt P30968, M24I); experiment: Displacement of [His5, D-Tyr6]GnRH from GnRHR M24I mutant expressed in COS7 cells; format: cell-based, COS-7; method in brief: as §1
[11] = biological target: Gonadotropin-releasing hormone receptor (Homo sapiens, UniProt P30968, Y284L); experiment: Displacement of [His5, D-Tyr6]GnRH from GnRHR Y284L mutant expressed in COS7 cells; format: cell-based, COS-7; method in brief: as §1
[12] = biological target: Gonadotropin-releasing hormone receptor (Homo sapiens, UniProt P30968, F309L); experiment: Displacement of [His5, D-Tyr6]GnRH from GnRHR F309L mutant expressed in COS-7 cells; format: cell-based; method in brief: as §1
[13] = biological target: Gonadotropin-releasing hormone receptor (Homo sapiens, UniProt P30968, Y290L); experiment: Displacement of [His5, D-Tyr6]GnRH from GnRHR Y290L mutant expressed in COS7 cells; format: cell-based, COS-7; method in brief: as §1
[14] = biological target: Gonadotropin-releasing hormone receptor (Homo sapiens, UniProt P30968, Q208E); experiment: Displacement of [His5, D-Tyr6]GnRH from GnRHR Q208E mutant expressed in COS7 cells; format: cell-based, COS-7; method in brief: as §1
Sequence of Gonadotropin-releasing hormone receptor (Homo sapiens, UniProt P30968, Q208E) (P30968 whole entry Q208E): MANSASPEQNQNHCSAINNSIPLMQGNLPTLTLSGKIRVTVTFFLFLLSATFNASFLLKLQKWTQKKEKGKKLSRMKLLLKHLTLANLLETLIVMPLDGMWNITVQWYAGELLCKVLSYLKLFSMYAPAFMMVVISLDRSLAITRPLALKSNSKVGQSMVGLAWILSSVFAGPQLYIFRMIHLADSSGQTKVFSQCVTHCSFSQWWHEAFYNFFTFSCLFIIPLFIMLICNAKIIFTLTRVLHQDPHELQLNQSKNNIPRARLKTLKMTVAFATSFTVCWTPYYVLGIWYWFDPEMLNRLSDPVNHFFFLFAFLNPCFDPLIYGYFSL

Sequence of Gonadotropin-releasing hormone receptor (Homo sapiens, UniProt P30968, F313L) (P30968 whole entry F313L): as the sequence (P30968 whole entry Q208E) above, with E208Q, F313L counted along it
Sequence of Gonadotropin-releasing hormone receptor (Homo sapiens, UniProt P30968, N27A) (P30968 whole entry N27A): as the sequence (P30968 whole entry Q208E) above, with N27A, E208Q counted along it
Sequence of Gonadotropin-releasing hormone receptor (Homo sapiens, UniProt P30968, D302N) (P30968 whole entry D302N): as the sequence (P30968 whole entry Q208E) above, with E208Q, D302N counted along it
Sequence of Gonadotropin-releasing hormone receptor (Homo sapiens, UniProt P30968, F309Q) (P30968 whole entry F309Q): as the sequence (P30968 whole entry Q208E) above, with E208Q, F309Q counted along it
Sequence of Gonadotropin-releasing hormone receptor (Homo sapiens, UniProt P30968, F309L) (P30968 whole entry F309L): as the sequence (P30968 whole entry Q208E) above, with E208Q, F309L counted along it
Sequence of Gonadotropin-releasing hormone receptor (Homo sapiens, UniProt P30968, H306A) (P30968 whole entry H306A): as the sequence (P30968 whole entry Q208E) above, with E208Q, H306A counted along it
Sequence of Gonadotropin-releasing hormone receptor (Homo sapiens, UniProt P30968, L300A) (P30968 whole entry L300A): as the sequence (P30968 whole entry Q208E) above, with E208Q, L300A counted along it
Sequence of Gonadotropin-releasing hormone receptor (Homo sapiens, UniProt P30968, H306E) (P30968 whole entry H306E): as the sequence (P30968 whole entry Q208E) above, with E208Q, H306E counted along it
Sequence of Gonadotropin-releasing hormone receptor (Homo sapiens, UniProt P30968, Y290L) (P30968 whole entry Y290L): as the sequence (P30968 whole entry Q208E) above, with E208Q, Y290L counted along it
Sequence of Gonadotropin-releasing hormone receptor (Homo sapiens, UniProt P30968, Y284L) (P30968 whole entry Y284L): as the sequence (P30968 whole entry Q208E) above, with E208Q, Y284L counted along it
Sequence of Gonadotropin-releasing hormone receptor (Homo sapiens, UniProt P30968, F272L) (P30968 whole entry F272L): as the sequence (P30968 whole entry Q208E) above, with E208Q, F272L counted along it
Sequence of Gonadotropin-releasing hormone receptor (Homo sapiens, UniProt P30968, D302A) (P30968 whole entry D302A): as the sequence (P30968 whole entry Q208E) above, with E208Q, D302A counted along it
Sequence of Gonadotropin-releasing hormone receptor (Homo sapiens, UniProt P30968, M24I) (P30968 whole entry M24I): as the sequence (P30968 whole entry Q208E) above, with M24I, E208Q counted along it

SMILES	IC50 [1] [nM]	IC50 [2] [nM]	IC50 [3] [nM]	IC50 [4] [nM]	IC50 [5] [nM]	IC50 [6] [nM]	IC50 [7] [nM]	IC50 [8] [nM]	IC50 [9] [nM]	IC50 [10] [nM]	IC50 [11] [nM]	IC50 [12] [nM]	IC50 [13] [nM]	IC50 [14] [nM]
CN(CCc1ccccc1)Cc1c(-c2ccc([N+](=O)[O-])cc2)sc2c1c(=O)n(-c1ccccc1)c(=O)n2Cc1c(F)cccc1F	3300	> 10000	1600	1300	> 10000	1900	7100	> 10000	1100	> 10000	> 10000	> 10000	1900	5000
CN(Cc1ccccc1)Cc1c(-c2ccc([N+](=O)[O-])cc2)sc2c1c(=O)n(-c1ccccc1)c(=O)n2Cc1c(F)cccc1F	3000	> 10000	1900	1600	> 10000	1400	> 10000	> 10000	600	> 10000	> 10000	> 10000	1100	> 10000
CC(=O)Nc1ccc(-c2sc3c(c2CN(C)Cc2ccccc2)c(=O)n(-c2ccccc2)c(=O)n3Cc2c(F)cccc2F)cc1	1700	2000	210	31	240	160	1600	2400	29	2300	4400	1100	52	230
CN(Cc1ccccc1)Cc1c(-c2ccc(NC3=NCCN3)cc2)sc2c1c(=O)n(-c1ccccc1)c(=O)n2Cc1c(F)cccc1F	4400	> 10000	3300	480	1020	2100	800	5200	240	> 10000	5000	1800	350	1400

Stronger by IC50 [1], values ahead:

IC50 [1] [nM]	IC50 [2] [nM]	IC50 [3] [nM]	IC50 [4] [nM]	IC50 [5] [nM]	IC50 [6] [nM]	IC50 [7] [nM]	IC50 [8] [nM]	IC50 [9] [nM]	IC50 [10] [nM]	IC50 [11] [nM]	IC50 [12] [nM]	IC50 [13] [nM]	IC50 [14] [nM]	SMILES
400	400	15	26	22	13	800	220	6	380	1500	100	20	31	CN(Cc1ccccc1)Cc1c(-c2ccc(NC(=O)c3ccccc3)cc2)sc2c1c(=O)n(-c1ccccc1)c(=O)n2Cc1c(F)cccc1F
710	> 10000	390	370	1600	530	500	> 10000	210	4000	> 10000	950	390	1500	CN(Cc1ccccc1)Cc1c(-c2ccc(N)cc2)sc2c1c(=O)n(-c1ccccc1)c(=O)n2Cc1c(F)cccc1F
240	4500	58	200	110	40	400	3600	52	> 10000	2000	2650	900	450	CN(CCc1ccccn1)Cc1c(-c2ccc([N+](=O)[O-])cc2)sc2c1c(=O)n(-c1ccccc1)c(=O)n2Cc1c(F)cccc1F
600	1400	1100	30	190	500	4000	1200	20	390	6000	900	70	70	CN(Cc1ccccc1)Cc1c(-c2ccc(NC(=O)NCc3ccccc3)cc2)sc2c1c(=O)n(-c1ccccc1)c(=O)n2Cc1c(F)cccc1F
